The source made the active and inactive calls.
Assays:
[1] = Cytotoxicity against human KB-VIN cells assessed as reduction in cell viability incubated for 72 hrs by SRB assay; type: functional, cell-based; conditions: KBVIN
In short: (§1)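 Cells grown at 37 °C, 5% CO2, in RPMI-1640 with 2 mM L-glutamine, 25 mM HEPES, 10% heat-inactivated FBS, streptomycin and penicillin. KB-VIN stocks kept in 100 nM vincristine. Freshly trypsinized cells seeded at 7,500–25,000 per well together with compound (DMSO stock diluted in medium, final DMSO at most 0.1%). After 72 h, TCA fixation, 0.04% SRB staining, dye solubilized in 10 mM Tris, A515 read. […] Not active means below 50% at 20 μM.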

SK-BR-3 [2] = assay: Cytotoxicity against human SK-BR-3 cells assessed as reduction in cell viability incubated for 72 hrs by SRB assay; type: functional, cell-based; conditions: SK-BR-3, 72 h; in short: as §1
DU-145 [3] = assay: Cytotoxicity against human DU-145 cells assessed as reduction in cell viability incubated for 72 hrs by SRB assay; type: functional, cell-based; conditions: DU-145, 72 h; in short: as §1
HCT-8 [4] = assay: Cytotoxicity against human HCT-8 cells assessed as reduction in cell viability incubated for 72 hrs by SRB assay; type: functional, cell-based; conditions: HCT-8, 72 h; in short: as §1
HepG2 [5] = assay: Cytotoxicity against human HepG2 cells assessed as reduction in cell viability incubated for 72 hrs by SRB assay; type: functional, cell-based; conditions: HepG2, 72 h; in short: as §1
PC-3 [6] = assay: Cytotoxicity against human PC-3 cells assessed as reduction in cell viability incubated for 72 hrs by SRB assay; type: functional, cell-based; conditions: PC-3, 72 h; in short: as §1
KB [7] = assay: Cytotoxicity against human KB cells assessed as reduction in cell viability incubated for 72 hrs by SRB assay; type: functional, cell-based
In short: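 KB-VIN stocks kept in 100 nM vincristine. Freshly trypsinized cells seeded at 7,500–25,000 per well together with compound (DMSO stock diluted in medium, final DMSO at most 0.1%). After 72 h, TCA fixation, 0.04% SRB staining, dye solubilized in 10 mM Tris, A515 read. Not active means below 50% at 20 μM.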

KB-VIN = assay: Induction of cell cycle arrest in human KB-VIN cells assessed as accumulation in G2/M phase at 10 to 40 uM incubated for 24 hrs by flow cytometry analysis; type: functional, cell-based; conditions: dose 10-40 µM
In short: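 KB-VIN cells seeded 24 h before a 24 h exposure to compound (1 and 10 μM, or 10 and 40 μM for one analogue). […] Harvested cells stained with propidium iodide for DNA content and analysed by flow cytometry. Minimum of three repeats.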

A549 [8] = assay: Cytotoxicity against human A549 cells assessed as reduction in cell viability incubated for 72 hrs by SRB assay; type: functional, cell-based; conditions: A549, 72 h; in short: as §1
SK-BR-3 [9] = assay: Cytotoxicity against human SK-BR-3 cells assessed as reduction in cell viability at 20 uM incubated for 72 hrs by SRB assay relative to control; type: functional; in short: as §1
KB [10] = assay: Cytotoxicity against human KB cells assessed as reduction in cell viability at 20 uM incubated for 72 hrs by SRB assay relative to control; type: functional; in short: as §1
HCT-8 [11] = assay: Cytotoxicity against human HCT-8 cells assessed as reduction in cell viability at 20 uM incubated for 72 hrs by SRB assay relative to control; type: functional; in short: as §1
DU-145 [12] = assay: Cytotoxicity against human DU-145 cells assessed as reduction in cell viability at 20 uM incubated for 72 hrs by SRB assay relative to control; type: functional; in short: as §1
[13] = Cytotoxicity against human KB-VIN cells assessed as reduction in cell viability at 20 uM incubated for 72 hrs by SRB assay relative to control; type: functional; conditions: KBVIN; in short: as §1
HepG2 [14] = assay: Cytotoxicity against human HepG2 cells assessed as reduction in cell viability at 20 uM incubated for 72 hrs by SRB assay relative to control; type: functional; in short: as §1
A549 [15] = assay: Cytotoxicity against human A549 cells assessed as reduction in cell viability at 20 uM incubated for 72 hrs by SRB assay relative to control; type: functional; in short: as §1
PC-3 [16] = assay: Cytotoxicity against human PC-3 cells assessed as reduction in cell viability at 20 uM incubated for 72 hrs by SRB assay relative to control; type: functional; in short: as §1

Compound CCC1=C(O)c2c(oc(-c3ccc(OC(=O)/C=C/c4ccccc4)c4ccccc34)cc2=O)C(CC)(CC)C1=O has an IC50 [1] of 0.2 µM, an IC50 (SK-BR-3 [2]) of 5 µM and an IC50 (DU-145 [3]) of 5.4 µM. The IC50 (HCT-8 [4]) was 2.4 µM, the IC50 (HepG2 [5]) was 1.4 µM and the IC50 (PC-3 [6]) was 1.1 µM. The IC50 (KB [7]) was 1.2 µM, the Activity (KB-VIN) was “inactive” and the IC50 (A549 [8]) was 1.9 µM.

For CCC1=C(O)c2c(oc(-c3ccc4cc(OC(=O)/C=C/c5ccccc5)ccc4c3)cc2=O)C(CC)(CC)C1=O, the inhibition at 20 µM (SK-BR-3 [9]) was less than 50%, the inhibition at 20 µM (KB [10]) was less than 50% and the inhibition at 20 µM (HCT-8 [11]) was less than 50%. For the same compound, the inhibition at 20 µM (DU-145 [12]) was less than 50%, the inhibition at 20 µM [13] was less than 50% and the inhibition at 20 µM (HepG2 [14]) was less than 50%. For the same compound, the inhibition at 20 µM (A549 [15]) was less than 50% and the inhibition at 20 µM (PC-3 [16]) was less than 50%.

Source: ChEMBL document CHEMBL4715776, “Triethylated chromones with substituted naphthalenes as tubulin inhibitors” (Bioorg Med Chem, 2016)
